Activity calls are given as the source filed them.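 The calls were made as follows, unless noted: active = Her2 level under about 52% in both replicate screens, with viability over 70% of control (limit read from the data); inconclusive = Her2 under the limit in one screen only, or viability under 70%; inactive = Her2 level above the set limit.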
Legend:
[1] = reducers of endogenous Her2 protein level, primary screen, SKBR3 breast tumor cells, AlphaScreen, ATP viability (AID 461); details: 18-24 h, measured here: SKBR3 viability, ATP luminescence, at 10 µM;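 as to Her2 level: lower value means less Her2 protein in the cells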;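 as to viability: percent of carrier control wells set as 100% viability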
[2] = target: Receptor tyrosine-protein kinase erbB-2 (Homo sapiens) (UniProt P04626); test: as above; details: 18-24 h, at 10 µM, stronger effect = lower value
Receptor tyrosine-protein kinase erbB-2 (Homo sapiens), sequence (P04626 whole entry, looked up): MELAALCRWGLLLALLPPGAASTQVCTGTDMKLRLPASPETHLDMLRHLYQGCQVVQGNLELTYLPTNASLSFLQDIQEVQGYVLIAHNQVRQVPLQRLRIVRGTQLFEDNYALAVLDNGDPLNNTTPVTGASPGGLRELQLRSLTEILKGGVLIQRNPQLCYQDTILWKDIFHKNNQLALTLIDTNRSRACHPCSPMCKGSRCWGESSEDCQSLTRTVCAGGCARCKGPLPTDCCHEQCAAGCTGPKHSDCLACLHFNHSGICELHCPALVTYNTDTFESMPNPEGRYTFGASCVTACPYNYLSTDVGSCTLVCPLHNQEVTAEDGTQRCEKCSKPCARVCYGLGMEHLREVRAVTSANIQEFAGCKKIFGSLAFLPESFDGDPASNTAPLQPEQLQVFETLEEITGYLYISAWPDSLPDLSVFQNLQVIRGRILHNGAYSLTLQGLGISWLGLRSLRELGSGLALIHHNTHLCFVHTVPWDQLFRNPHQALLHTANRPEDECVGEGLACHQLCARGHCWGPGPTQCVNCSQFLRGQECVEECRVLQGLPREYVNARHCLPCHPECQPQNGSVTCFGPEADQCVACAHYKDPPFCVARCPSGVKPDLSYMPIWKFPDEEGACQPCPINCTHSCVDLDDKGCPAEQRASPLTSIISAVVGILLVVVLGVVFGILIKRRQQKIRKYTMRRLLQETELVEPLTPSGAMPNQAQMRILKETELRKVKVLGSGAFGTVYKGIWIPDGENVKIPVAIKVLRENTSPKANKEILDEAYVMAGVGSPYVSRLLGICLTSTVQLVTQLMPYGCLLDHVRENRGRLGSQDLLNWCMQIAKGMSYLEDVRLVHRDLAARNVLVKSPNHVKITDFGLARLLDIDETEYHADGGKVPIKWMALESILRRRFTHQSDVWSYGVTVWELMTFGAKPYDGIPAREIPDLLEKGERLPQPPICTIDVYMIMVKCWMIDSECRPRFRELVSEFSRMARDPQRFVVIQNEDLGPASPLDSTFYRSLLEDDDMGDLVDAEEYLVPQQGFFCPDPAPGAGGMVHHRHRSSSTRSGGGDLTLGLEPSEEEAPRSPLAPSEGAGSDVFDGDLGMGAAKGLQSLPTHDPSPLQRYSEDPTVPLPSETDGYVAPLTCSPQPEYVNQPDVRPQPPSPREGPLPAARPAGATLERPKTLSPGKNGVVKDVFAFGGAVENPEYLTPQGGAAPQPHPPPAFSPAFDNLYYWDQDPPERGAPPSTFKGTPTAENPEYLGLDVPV

[3] = SK-BR-3 cell growth inhibitors, pilot screen, 24 h, human (AID 572;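 active = viability at or below 10% of carrier control in both of two separate runs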;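 also: compound exposure lasted between 18 and 24 h rather than exactly 24 h; 100% = carrier-treated control wells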); details: SK-BR-3 viability, CellTiter-Glo luminescence, at 10 µM, stronger effect = lower value
[4] = HUVEC growth inhibition – cell-based, human, primary screen (AID 575;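 active = viability at or below 30% in both replicate assays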;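 also: 100% = median of untreated cell wells with 0.1% DMSO on each plate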); details: HUVEC proliferation, CellTiter-Glo luminescence, 72 h; at 10 µM; stronger effect = lower value
Summary of the method: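 system = HUVEC primary cells | amount = 1250 cells/well | buffer or medium = supplemented EBM, 2% fetal bovine serum | dosing = single-point 10 µM, DMSO 0.1% final | times = 72 h compound incubation | detection = CTG luminescence | read-out = % viability relative to median vehicle-well signal on each plate | control set = vehicle and MePR control wells | format = collagen-coated 384-well format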

[5] = growth inhibitors of H69AR lung tumor, primary screen, human, duplicate replicates (AID 580;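 active = viability at or under a set limit in both replicates, limit being median viability minus 3 SD, cut at about 48% in these data, passing the limit was not always enough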;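 also: 100% = mean luminescence of untreated wells and 0% = no signal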); details: H69AR lung tumor cells viability, ATP luminescence, 72 h; at 10 µM; stronger effect = lower value
[6] = reversal of MRP1-mediated doxorubicin resistance, pilot screen, H69AR cells, doxorubicin co-treatment (AID 601;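 active = viability loss from added drug above about 55%, and viability with drug at most 40%, in both replicates, limit read from the data, passing the limit was not always enough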); details: CellTiter-Glo, 72 h, at 10 µM; for differential viability (reversal): stronger effect = higher value
[7] = 384-well plate pilot, post-Golgi transport modulator project, inhibition of yeast transport mutant growth (AID 636; in the data active = inhibition above about 31%); details: absorbance 615 nm, about 18 h, stronger effect = higher value
[8] = growth suppression of yeast trafficking mutant, preliminary HTS, modulators of trafficking downstream of Golgi apparatus project, 1536-format plate, OD 615 nm (AID 637; in the data active = inhibition above about 30%); details: yeast transport mutant growth, absorbance 615 nm, 18 h; stronger effect = higher value
[9] = H69AR cells + 2 uM doxorubicin, measured here: viability with 2 uM doxorubicin, stronger effect = lower value
[10] = H69AR cells, compound alone cytotoxicity

| SMILES | viability [1] [%] | Her2 level [2] | viability [3] | viability [4] | viability [5] | differential viability (reversal) ([6]; H69AR cells + 2 uM doxorubicin) | viability [6, 9] [%] | viability [6, 10] [%] | inhibition [7] | inhibition [8] |
| --- | --- | --- | --- | --- | --- | --- | --- | --- | --- | --- |
| CC1CCCCC1NC(=O)CCCc1nc2ccccc2c(=O)[nH]1 (stereo not given) | 80.5 | 93.5% (inactive) | 80.5% (inactive) | 105% (inactive) | 110% (inactive) | 13.7% (inactive) | 96.2 | 110 | 0.27% (inactive) | 2.46% (inactive) |
| CCc1cccc2c(=O)c(C(=O)NCCN3CCOCC3)c[nH]c12 | 104 | 113% (inactive) | 104% (inactive) | 102% (inactive) | 108% (inactive) | 18.2% (inactive) | 90 | 108 | -5.47% (inactive) | 1.29% (inactive) |
| COC(=O)c1c(-c2cccs2)csc1NC(=O)CN1CCOCC1 | 103 | 98.5% (inactive) | 103% (inactive) | 86.6% (inactive) | 82.1% (inactive) | 0.685% (inactive) | 81.4 | 82.1 | -0.13% (inactive) | -1.13% (inactive) |
| CCCC(=O)OCCn1c(Br)nc2c1c(=O)[nH]c(=O)n2C | 98.5 | 86.5% (inactive) | 98.5% (inactive) | 89.4% (inactive) | 93.5% (inactive) | 5.21% (inactive) | 88.2 | 93.5 | -1.47% (inactive) | 1.45% (inactive) |
| CC(C)COC(=O)C1[C@H]2C(=O)N(Cc3cccs3)C[C@]23C=C[C@H]1O3 (stereo not given in full) | 102 | 109% (inactive) | 102% (inactive) | 110% (inactive) | 91.1% (inactive) | 1.3% (inactive) | 89.8 | 91.1 | -4.29% (inactive) | -2.33% (inactive) |
| Cc1ccc(OC(=O)CCC(=O)OCCCC(F)(F)C(F)(F)F)cc1 | 102 | 104% (inactive) | 102% (inactive) | 91.2% (inactive) | 94.3% (inactive) | 3.79% (inactive) | 90.5 | 94.3 | -1.76% (inactive) | -1.64% (inactive) |
| Cc1cc(NC(=O)c2ccc3c(c2)C(=O)N(Cc2cccnc2)C3=O)no1 | 96.5 | 110% (inactive) | 96.5% (inactive) | 106% (inactive) | 102% (inactive) | 0.045% (inactive) | 102 | 102 | -1.07% (inactive) | 12.5% (inactive) |
| O=C(CP(=O)(CO)CO)c1ccc(Cl)cc1 | 100 | 95% (inactive) | 100% (inactive) | 100% (inactive) | 101% (inactive) | 8.5% (inactive) | 92.3 | 101 | -0.26% (inactive) | -2.18% (inactive) |
| CN(C=C1C(=O)CC(C)(C)CC1=O)CCN1CCNCC1 | 120 | 102% (inactive) | 120% (inactive) | 90.3% (inactive) | 96% (inactive) | 10.2% (inactive) | 85.8 | 96 | -4.21% (inactive) | 2.13% (inactive) |
| CC1=C(C(=O)NCc2ccco2)C2(CCC(C)CC2)OC1=O (stereo not given) | 89.5 | 100% (inactive) | 89.5% (inactive) | 94% (inactive) | 84% (inactive) | -0.86% (inactive) | 84.8 | 84 | -4% (inactive) | -5.74% (inactive) |
| C#CCNc1c(C)c(C)nc2ncnn12 | 104 | 97% (inactive) | 104% (inactive) | 126% (inactive) | 104% (inactive) | 18.7% (inactive) | 85.3 | 104 | -5.07% (inactive) | 11.5% (inactive) |
| CCC(=O)Nc1c2c(nn1-c1ccccc1C)CSC2 | 86.5 | 89.5% (inactive) | 86.5% (inactive) | 104% (inactive) | 102% (inactive) | 12.8% (inactive) | 89.4 | 102 | -4.42% (inactive) | -3.65% (inactive) |
| CCOC(=O)C1=C(C)N=C2SC(C)C(=O)N2C1c1cccc(F)c1 (stereo not given) | 102 | 89.5% (inactive) | 102% (inactive) | 85.2% (inactive) | 87.5% (inactive) | 0.855% (inactive) | 86.7 | 87.5 | -3.82% (inactive) | 1.13% (inactive) |
| COc1ccccc1N1C(=O)CC(Sc2nc(C)cc(C)n2)C1=O (stereo not given) | 87 | 96.5% (inactive) | 87% (inactive) | 102% (inactive) | 83.4% (inactive) | -9.3% (inactive) | 92.7 | 83.4 | -5.84% (inactive) | -7.21% (inactive) |
| O=C(Cn1nc(C(F)(F)F)c2c1CCCC2)NCCN1CCOCC1 | 110 | 89% (inactive) | 110% (inactive) | 108% (inactive) | 91.5% (inactive) | 4.05% (inactive) | 87.5 | 91.5 | -1.18% (inactive) | 3.93% (inactive) |
| CCn1nnc(NC(=O)c2ccc(-c3ccc(Cl)cc3)o2)n1 | 87.5 | 122% (inactive) | 87.5% (inactive) | 90% (inactive) | 91.2% (inactive) | 3.21% (inactive) | 88 | 91.2 | -6.62% (inactive) | -0.66% (inactive) |
